Converted amounts (≈) assume the structure as drawn. Starred links: 1 amine or outer side, 2 acyl side, 3 side chain; linkers in the order of their positions; H or OH if unused. Residues, ends and D or L forms follow the SMILES beside them. *: point of attachment. Suc = O=C(CCC(=O)[*:2])[*:1]; OBn = c1ccc(CO*)cc1
What was measured:
[1] = Chemical stability of the compound in solutions of organism-free yeast nitrogen base assessed as half life at 50 uM at 37 degC by UV absorbance analysis; format: physicochemical; details: organism-free yeast nitrogen base solution
Summary of the method: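 Organism-free yeast nitrogen base (0.67%) with 3% dextrose, pH 7.2 (KOH), held at 37 °C in thermostatted cells. Compound in Me2SO added to a final concentration of ca. 5×10^-5 M. Hydrolysis followed as the fall in absorbance at 305 nm over time, first-order fit. Slower compounds (t1/2 > 5 h) were incubated separately and aliquots read at intervals.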

[2] = tested on: Saccharomyces cerevisiae; experiment: Antiyeast activity against Saccharomyces cerevisiae 9763 assessed as total inhibition of fungal growth after 24 to 48 hrs by microdilution-colorimetric method; format: functional
Summary of the method: (§1)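 Microdilution in yeast nitrogen base (0.67%) with 3% dextrose and 0.004% bromothymol blue, pH 7.2, filter-sterilized; twofold serial dilutions 1.28 mg/mL to 0.04 μg/mL. Overnight culture resuspended to about 2×10^6 cells/mL, 50-μL drop per well; organism-free and drug-free control wells. 48 h at 37 °C, read at 24 and 48 h. MIC is the lowest concentration with no blue-to-yellow/light green change; values normalized to molar equivalents of 5-FC.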

[3] = tested on: Candida albicans; experiment: Antiyeast activity against Candida albicans WD 18-4 assessed as total inhibition of fungal growth after 24 to 48 hrs by microdilution-colorimetric method; format: functional; summary of the method: as §1
[4] = tested on: Candida albicans; experiment: Antiyeast activity against Candida albicans clinical isolate 1-V assessed as total inhibition of fungal growth after 24 to 48 hrs by microdilution-colorimetric method; format: functional; summary of the method: as §1
[5] = tested on: Pichia kudriavzevii; experiment: Antiyeast activity against Candida krusei 1-T assessed as total inhibition of fungal growth after 24 to 48 hrs by microdilution-colorimetric method; format: functional; summary of the method: as §1

For `CC(C)C[C@H](NC(=O)[C@H](C)NC(=O)CCC(=O)Nc1nc(=O)[nH]cc1F)C(=O)OCc1ccccc1`, which half-life at 50 µM [1] is on record?
The half-life at 50 µM was 1.1 h.

What about the MIC [2] of the same compound?
The MIC was 0.31 µg/mL (≈ 0.616 µM).

And the MIC [3]?
Its MIC is 5 µg/mL (≈ 9.93 µM).

What about the MIC [4] of the same compound?
The MIC was 0.62 µg/mL (≈ 1.23 µM).

And the MIC [5]?
The MIC was 20 µg/mL (≈ 39.7 µM).

With `CC(C)C[C@H](NC(=O)CCC(=O)Nc1nc(=O)[nH]cc1F)C(=O)N[C@@H](CC(C)C)C(=O)OCc1ccccc1` as the compound, how does the MIC [2] read?
Its MIC is 0.31 µg/mL (≈ 0.568 µM).

What about the MIC [3] of the same compound?
Its MIC is 2.5 µg/mL (≈ 4.58 µM).

What about the MIC [4] of the same compound?
Its MIC is 0.62 µg/mL (≈ 1.14 µM).

What about the MIC [5] of the same compound?
Its MIC is 20 µg/mL (≈ 36.7 µM).

For `O=C(CCC(=O)Nc1nc(=O)[nH]cc1F)NCC(=O)NCC(=O)OCc1ccccc1`, which half-life at 50 µM [1] is on record?
The half-life at 50 µM was 0.3 h.

And the MIC [2]?
The MIC was 0.62 µg/mL (≈ 1.43 µM).

What about the MIC [3] of the same compound?
The MIC was 5 µg/mL (≈ 11.5 µM).

And the MIC [4]?
Its MIC is 0.62 µg/mL (≈ 1.43 µM).

What about the MIC [5] of the same compound?
The MIC was 20 µg/mL (≈ 46.1 µM).

Which half-life at 50 µM [1] does the source give for `CC(C)C[C@H](NC(=O)[C@H](C)NC(=O)CCC(=O)Nc1nc(=O)[nH]cc1F)C(=O)O` here?
Its half-life at 50 µM is 1.7 h.

What about the MIC [2] of the same compound?
The MIC was 0.31 µg/mL (≈ 0.75 µM).

What about the MIC [3] of the same compound?
Its MIC is 5 µg/mL (≈ 12.1 µM).

What about the MIC [4] of the same compound?
Its MIC is 0.31 µg/mL (≈ 0.75 µM).

What about the MIC [5] of the same compound?
Its MIC is 10 µg/mL (≈ 24.2 µM).

Which half-life at 50 µM [1] does the source give for `CC(C)C[C@H](NC(=O)[C@H](CC(C)C)NC(=O)CCC(=O)Nc1nc(=O)[nH]cc1F)C(=O)O` here?
Its half-life at 50 µM is 2.9 h.

What about the MIC [2] of the same compound?
Its MIC is 0.31 µg/mL (≈ 0.681 µM).

What about the MIC [3] of the same compound?
Its MIC is 5 µg/mL (≈ 11 µM).

What about the MIC [4] of the same compound?
The MIC was 0.31 µg/mL (≈ 0.681 µM).

And the MIC [5]?
Its MIC is 10 µg/mL (≈ 22 µM).

Which results are given for `CC(C)C[C@H](NC(=O)CCC(=O)O)C(=O)N[C@@H](CC(C)C)C(=O)OCc1ccccc1`?
MIC [2]: 80 µg/mL (≈ 184 µM); MIC [3]: > 20 µg/mL; MIC [4]: 80 µg/mL (≈ 184 µM); MIC [5]: 320 µg/mL (≈ 736 µM)

For `CC(=O)Nc1nc(O)ncc1F`, which half-life at 50 µM [1] is on record?
Its half-life at 50 µM is 17.6 h.

And the MIC [2]?
Its MIC is 0.31 µg/mL (≈ 1.81 µM).

And the MIC [3]?
Its MIC is 5 µg/mL (≈ 29.2 µM).

What about the MIC [4] of the same compound?
Its MIC is 2.5 µg/mL (≈ 14.6 µM).

And the MIC [5]?
The MIC was 40 µg/mL (≈ 234 µM).

With `CC(C)(C)OC(=O)N[C@@H](CCC(=O)Nc1nc(=O)[nH]cc1F)C(=O)OCc1ccccc1` as the compound, how does the half-life at 50 µM [1] read?
The half-life at 50 µM was 10 h.

What about the MIC [2] of the same compound?
The MIC was 1.25 µg/mL (≈ 2.79 µM).

What about the MIC [3] of the same compound?
The MIC was 2.5 µg/mL (≈ 5.57 µM).

What about the MIC [4] of the same compound?
Its MIC is 2.5 µg/mL (≈ 5.57 µM).

And the MIC [5]?
The MIC was 20 µg/mL (≈ 44.6 µM).

Which results are given for `C[C@H](NC(=O)OC(C)(C)C)C(=O)NCC(=O)Nc1nc(=O)[nH]cc1F`?
half-life at 50 µM [1]: 2.3 h; MIC [2]: 0.62 µg/mL (≈ 1.74 µM); MIC [3]: 1.25 µg/mL (≈ 3.5 µM); MIC [4]: 0.62 µg/mL (≈ 1.74 µM); MIC [5]: 20 µg/mL (≈ 56 µM)

Which MIC [2] does the source give for `O=C(CNC(=O)OCc1ccccc1)Nc1nc(=O)[nH]cc1F` here?
Its MIC is 0.31 µg/mL (≈ 0.968 µM).

And the MIC [3]?
The MIC was 2.5 µg/mL (≈ 7.81 µM).

And the MIC [4]?
The MIC was 0.62 µg/mL (≈ 1.94 µM).

What about the MIC [5] of the same compound?
Its MIC is 10 µg/mL (≈ 31.2 µM).

Which MIC [2] does the source give for `CC(C)C[C@H](NC(=O)[C@H](C)NC(=O)CCC(=O)O)C(=O)OCc1ccccc1` (Suc-Ala-Leu-OBn) here?
Its MIC is 160 µg/mL (≈ 408 µM).

What about the MIC [3] of the same compound?
The MIC was > 20 µg/mL.

What about the MIC [4] of the same compound?
The MIC was 80 µg/mL (≈ 204 µM).

And the MIC [5]?
Its MIC is 320 µg/mL (≈ 815 µM).

Which results are given for `O=C(O)CCC(=O)NCC(=O)NCC(=O)OCc1ccccc1` (Suc-Gly-Gly-OBn)?
MIC [2]: 320 µg/mL (≈ 993 µM); MIC [3]: > 20 µg/mL; MIC [4]: 320 µg/mL (≈ 993 µM); MIC [5]: 320 µg/mL (≈ 993 µM)

Which MIC [2] does the source give for `Nc1nc(=O)[nH]cc1F` [FLUCYTOSINE] here?
Its MIC is 0.31 µg/mL (≈ 2.4 µM).

And the MIC [3]?
Its MIC is 5 µg/mL (≈ 38.7 µM).

What about the MIC [4] of the same compound?
The MIC was 0.31 µg/mL (≈ 2.4 µM).

What about the MIC [5] of the same compound?
Its MIC is 5 µg/mL (≈ 38.7 µM).

Which results are given for `O=c1[nH]cc(F)c(=O)[nH]1` [FLUOROURACIL]?
MIC [2]: 1.25 µg/mL (≈ 9.61 µM); MIC [3]: > 20 µg/mL; MIC [4]: 2.5 µg/mL (≈ 19.2 µM); MIC [5]: 2.5 µg/mL (≈ 19.2 µM)

For `O=C(O)CCC(=O)O` [SUCCINIC ACID], which MIC [2] is on record?
Its MIC is 640 µg/mL (≈ 5420 µM).

What about the MIC [3] of the same compound?
The MIC was > 20 µg/mL.

And the MIC [4]?
Its MIC is 320 µg/mL (≈ 2710 µM).

And the MIC [5]?
The MIC was 320 µg/mL (≈ 2710 µM).

Reference: ChEMBL document CHEMBL3244264, “Anticandidal activity of 5-fluorocytosine-peptide conjugates” (J Med Chem, 1979)
